Assay results as given in the EternaBench riboswitch data.

Test system: MS2 coat protein
Experiment: apparent Kd, MS2 coat protein; higher = weaker binding; RNA-MaP array; FMN 200 µM where present
Outline: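 SNAP-549-labelled MS2 coat protein, doubled from 0.7 or 1.5 nM to 3 µM, was titrated over designs transcribed by stalled E. coli RNA polymerase on Illumina sequencing-chip clusters. Titrations were run without and then with constant ligand in 100 mM Tris-HCl pH 7.5, 80 mM KCl, 4 mM MgCl2, BSA, DTT, yeast tRNA and Tween-20. The apparent Kd is the median of filtered per-cluster fits to green signal normalised to red-channel RNA signal and control-cluster median Fmax.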

[1] = designed as: OFF switch for flavin mononucleotide, no ligand
[2] = ligand present: flavin mononucleotide, designed as: OFF switch for flavin mononucleotide
[3] = designed as: ON switch for flavin mononucleotide, no ligand
[4] = ligand present: flavin mononucleotide, designed as: ON switch for flavin mononucleotide

Sequence | apparent Kd [1] [nM] | apparent Kd [2] [nM] | apparent Kd [3] [nM] | apparent Kd [4] [nM]
UUUGUGUCAGGAUAUGAGUAGUAGAACAAUAGUACUACUACUCAGAAGGGACAUGAGGAUCACCCAUGUUCCUC | 19.3 | 88.3 |  | 
UUGGACGUCGUAGGAUAUGUAUGAUAUUCCUACAUGAGGAUCACCCAUGUUGACAUGGAAGAAGGACAGAAGGACGAUGUCCAU |  |  | 5.8 | 4.56
AGUUAAUAUCGAGGAUAUCCUCAUAUACAUGAGGAUCACCCAUGUAAACAUGGAGAAGGCGAUAUUAACAGCAUGUUACAUGCA |  |  | 377 | 21.9
GAAAACGCAGAGGAUAUUCCAGAUCUAAGCUGCGAAGAAGGCUGCACAUGAGGAUCACCCAUGUGGUCUUUAAA | 18.8 | 116 |  | 
AGUUUGUGAGGAUAUCCAAUAUAUGACAUGAGGAUCACCCAUGUUUCCACUCGUACCUCCGGAGAAGGCACUGCGA | 21.5 | 22.9 |  | 
GGAAAGCGAGGAUAUACAUGAGGAUCACCCAUGUAAACAAACAAACAAACAAACAAAUGUAGAAGGCGCAAAAC | 43.9 | 43 |  | 
CAGACCGGCGCAGGAUAUGUCGACAUGAGGAUCACCCAUGUAAGCCUUGUCUGGUCCGGUGUGUGACAGAAGGGUGUCGGCCAA | 29.5 | 21.9 |  | 
AAAUCGGUAGAGGAUAUUGUACAGGAAACGGUGCGAGAAGGUUGCACAUGAGGAUCACCCAUGUUUAGUUGCGA | 34.9 | 34 |  | 
ACAUGAGGAUCACCCAUGUGAGGAUCACCCAUGUUAUAUUUCAGAAGGCUCGUGUGUUUGAUGAGAGAGGAUAUGGAAUAUAGG | 101 | 71.1 |  | 
AUCCGACAUGAGGAUCACCCAUGUCAGGAUAUGGACUGACAUCGAAAGGAUGGCAGAACCAGAAGGGACUGGGC | 29.9 | 56.2 |  | 
UUGGCGACGUAGAAGGGUGACAUGAGGAUCACCCAUGUGCCGAUAUUUCUCGAAAUAUGUCGGCCACAGGAUAUACGUGCCAUC |  |  | 38.2 | 91.8
GGGUACAUGAGGAUCACCCAUGUAACGUGGAUAAGCUAUAAUAGAAGGAUAAGAGGAGAUGAGGUAUAGGAUAUAUCAUGGGUG | 42.6 | 17.1 |  | 
UCCCGGGUGCAGAAGGGAUAGGCCUAUUUUCGUGGUAUCCAAACCUUACAUGAGGAUCACCCAUGUCAGGAUAUGCCCACGGGA | 4.47 | 4.96 |  | 
CGCGAUGCGGUUGGCCCUGGGCGAGAGGAUAUGGGCAGCGGGACAUGAGGAUCACCCAUGUUCUCUCAGAAGGCUCGAGCAGGC |  |  | 217 | 34.7
UUGGACGUCGUAGGAUAUGUAGGAUAUUCCUACAUGAGGAUCACCCAUGUUGACAUGUAAGAAGGACAGAAGGACGAUGUCCAU |  |  | 208 | 12.2
AUCAGCUCGUCAGGAUAUACGUCACUGCGUCAGCAGUGUGGGAAGAUCACAUGAGGAUCACCCAUGUAGAAGGGACGAGCUGAU | 635 | 20.4 |  | 
ACUUACUGAGGAUAUACAUAGAUUUACAUGAGGAUCACCCAUGUUCCUCUAUGUAUAAAUGUAGAAGGCAGAAGAA | 16.6 | 59.1 |  | 
CUCUUGUGAGGAUAUCAGGUGUGCUAGCGUACUGGUACAUCUGAGAAGGCACAUGAGGAUCACCCAUGUUUCUA | 148 | 23.2 |  | 
AAAACUCACGUAGGAUAUCAUUCCUUAAGGUAGUGAGAAGGACGUGACUACAUGUCCUAAAACAUGAGGAUCACCCAUGUAGGC | 33.5 | 26.5 |  | 

Sequence | apparent Kd [1] [nM] | apparent Kd [2] [nM] | apparent Kd [3] [nM] | apparent Kd [4] [nM]
CUUAUGUAAGGAUAUCAGUAGUAAAAAAAUAAAAUUACUACUGAGAAGGUACAUGAGGAUCACCCAUGUAUCAA | 27.6 | 30.4 |  | 
AAGAAGUAAGGAUAUGCAUGGCGGGACUUGCGUCGUGGCGUGCAGAAGGUACAUGAGGAUCACCCAUGUAAAGA | 27.2 | 15.4 |  | 
UUUGCAUUCCGAGGAUAUUCAUAUAAUAAAUAAACAUGAGGAUCACCCAUGUGGCGAAAGCCUAGGGAGAAGGCGGAAUGCUUU |  |  | 184 | 22
UUACUCAUGUAAGGAUAUGCAGCCGUUUCGGCUGCAGAAGGUACUAUAAUACAUGAGGAUCACCCAUGUCUUUUGAAUUUAGAC |  |  | 91.4 | 33.3
UUUACAUGAGGAUCACCCAUGUAUAGAACGGUUAAUUAAAGUGAGGAUAUACAUAAUUUUAAAUUGUAGAAGGCACUGGGUACA |  |  | 14.4 | 19.9
CGUUUAUAUAUGGGUUUAUAUUAUGAGGAUAUCAAUAUUUAAUACAUGAGGAUCACCCAUGUUACUGAGAAGGCAUAAUUAACG |  |  |  | 6.99
UAAACAUGAGGAUCACCCAUGUAAAGAUCGGUAGUAGAGAGUGAGGAUAUACUAAAUUUUAUGGAGUAGAAGGCACUGGGUUCU |  |  | 40.1 | 32.3
UUGGCGCGAUCCUGGGUCUCACAUGAGGAUCACCCAUGUAGAGAGGAUAUGCAUAGGGCCCAAUGGCAGAAGGCUCUACAUGAG | 91.4 | 57.2 |  | 
AGUCGGAGCGGAGGAUAUACAUGAGGAUCACCCAUGUAAUAAAGUGAAGCCUGGAAACAGGCAAUGUAGAAGGCUGCUCCGACA | 11 | 74.8 |  | 
CCUGCACAUGAGGAUCACCCAUGUCAGGAUAUCUCGCCGUCGGCUUGCCGACGGUAUUAGAGAAGGGACACGGG | 29.3 | 26 |  | 
GUAAUUAAGAGAGGAUAUUGACAUGAGGAUCACCCAUGUAUUUGGGAGUGUUCACUGAAUUCUUACGAGAAGGCUUUUAAAUAC | 329 | 285 |  | 
AGUAAGAUGCAGAAGGUGUCAGCGAGAGCUACGACAUGAGGAUCACCCAUGUACUAGGUAGAGUACAAGGAUAUGCAUCUUACA |  |  | 324 | 24.6
UUCAUGUGAGGAUAUAAAAUGAAUAUAAAUUAUUAUCUUGAUUAGAAGGCACAUGAGGAUCACCCAUGUCUGAA | 33.1 | 47.9 |  | 
CUGAUGUGAGGAUAUCUAAAAGAAACUGGGCAAAUACCCAGAGAGAAGGCACAUGAGGAUCACCCAUGUAACGA | 21.3 | 86.8 |  | 
GGCGAACAGGCUAACAUGAGGAUCACCCAUGUGGACUCAUGGUAGGAUAUCGGGAAGGAGGAAACCGAGAAGGGCCGGUGAGCA |  |  | 202 | 43.6
UAGGACUUCGUAGGAUAUGUAUUUGAUUUCUACAUGAGGAUCACCCAUGUUUGCAUUUUUUUUUGACAGAAGGACGUGGUCCUA |  |  | 16.8 | 13.2
GGUCGUCAAGUCAGGAUAUCGUAUAGUAGAUAUAACGAGAAGGGACAUGAGGAUCACCCAUGUCGUCUCAUCAG | 19 | 29 |  | 
UCUAGACAUGAGGAUCACCCAUGUGAGGAUAUGAUGCGAUCGUCGAAAGACGAUAGCAUCAGAAGGCACAUAUG | 154 | 469 |  | 
UAUUUAUAGCAAGGAUAUGAUUAUUAUUAUUUAUCAGAAGGUGCACAUGAGGAUCACCCAUGUUUUAUAUAUAAUAAUUUAAUU | 113 | 30.6 |  | 

Sequence | apparent Kd [1] [nM] | apparent Kd [2] [nM] | apparent Kd [3] [nM] | apparent Kd [4] [nM]
AAGGAUAGAGGAUAUGCAUAGAUACAGAUUCAUGUAGAACUACAUGAGGAUCACCCAUGUAGAAGGCUAUCCUA | 18.6 | 50.8 |  | 
GCAGGAUAAGUGAGGAUAUACCUCUGGAUACAGAGGUAGAAGGCACAUGAGGAUCACCCAUGUCUAUCACCUGC | 16 | 41.3 |  | 
UUUACAUGAGGAUCACCCAUGUAUAGAACGGUUCAUUAAAGUGAGGAUAUACAUAAUUUUAAAUUGUAGAAGGCACUGGGUACA |  |  | 17.7 | 19.1
UGAGCAACAGGAUAUAUGUGGCGUCCGUGAGGACGAAGGUUACAUGAGGAUCACCCAUGUAGAAGGGUUGUUCU | 169 | 366 |  | 
UAUAUAUAGUAAGGAUAUGUAUUAUUUUUAUAAACAGAAGGUACUGACAUGAGGAUCACCCAUGUUUUAGUGUGGGCAUGUAGA | 49.1 | 70.4 |  | 
UGAUGAGGUUAGAAGGUACAGAGUAGUGGACCAAACAUGAGGAUCACCCAUGUCAUGGGAGGGAGUAAGGAUAUAAAGUUGUAG | 63.7 | 51.2 |  | 
GUCUCGUGAGGAUAUGACGCUACUUUUUUGUUUUAGUAGAGUCAGAAGGCACAUGAGGAUCACCCAUGUGAUUC | 78.6 | 48.7 |  | 
GCGUAUUAGGUGUAGCUAGUCAUUCAAGAAGGGUGAAGAACAUGAGGAUCACCCAUGUUGUUUUUACAGGAUAUUGAUAUACGC |  |  | 68 | 8.52
GAAAUUCGGGCAGGAUAUGGGUGCCGUCAAGACAUGAGGAUCACCCAUGUCCCAUGCACGAGCGCUCAGAAGGGCUCAUUGCAG |  |  | 20.8 | 22
UGGUCAUGAUCAGGAUAUUAACAUGGGCUACAUUAAGAAGGGAUAGUGAGAUACGAACUGAACGACAUGAGGAUCACCCAUGUU |  |  | 40.4 | 30.4
ACCUUACAUGAGGAUCACCCAUGUUAGGAUAUCUCGCCCGCGCAAACACAGCGCAGGCAGAGAAGGGACGCGGG | 31.8 | 32.8 |  | 
GCCGGAUUUGUGAGGAUAUACCUAUGGAUACAUAGGUAGAAGGCACAUGAGGAUCACCCAUGUUCCUCACCGGC | 33 | 288 |  | 
CUUAUGUGAGGAUAUCAGUAGUAAAAAAAUAAAAUUACUACUGAGAAGGCACAUGAGGAUCACCCAUGUCUUUC | 33 | 37.8 |  | 
GGUCGUCUCAUUAACAUGAGGAUCACCCAUGUCAAAAGACAUGAGGAUAUGGAUCCUAAUUGGAUCCAGAAGGCAUGGACGACC |  |  | 1110 | 60.4
ACCUAUGAGGAGGAUAUACGGUGCGAAAGGACGGUAGAAGGCUUCACAUGAGGAUCACCCAUGUCGAUAAGCGA | 21.2 | 22.5 |  | 
GCCGGUUCCCUAGGAUAUGUACAUGAGGAUCACCCAUGUGCCUCUAGAGCCGGAACAGGGCAUGUACAGAAGGAGGGUCGACCC |  | 8.03 |  | 
GUAGCAUACCGAGGAUAUUCAUACCGGAAACGGACAUGAGGAUCACCCAUGUUACGAAAGUAUUGGGAGAAGGCGGAAUGCUAC |  |  | 135 | 22.6
CUUUUGUGAGGAUAUCAGUAGUAAUACAAUAGUAUUACUACUGAGAAGGCACAUGAGGAUCACCCAUGUUCCUC | 45 | 162 |  | 
